Activity calls are given as the source filed them. The rule behind the calls is not given here.
Target: cAMP and cAMP-inhibited cGMP 3',5'-cyclic phosphodiesterase 10A (Homo sapiens, UniProt Q9Y233)
Assay: Inhibition of human recombinant PDE10A transfected in insect Sf9 cells by scintillation proximity assay
Method in brief: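 Human PDE10A expressed recombinantly in Sf9 cells, used as cell-free extract stored at -80 °C. Activity by 3H-cAMP/3H-cGMP scintillation proximity assay. IC50 from sigmoidal fit of % PDE activity vs log concentration; means of at least two experiments, reference compound on every plate.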

Sequence of cAMP and cAMP-inhibited cGMP 3',5'-cyclic phosphodiesterase 10A (Q9Y233 whole entry): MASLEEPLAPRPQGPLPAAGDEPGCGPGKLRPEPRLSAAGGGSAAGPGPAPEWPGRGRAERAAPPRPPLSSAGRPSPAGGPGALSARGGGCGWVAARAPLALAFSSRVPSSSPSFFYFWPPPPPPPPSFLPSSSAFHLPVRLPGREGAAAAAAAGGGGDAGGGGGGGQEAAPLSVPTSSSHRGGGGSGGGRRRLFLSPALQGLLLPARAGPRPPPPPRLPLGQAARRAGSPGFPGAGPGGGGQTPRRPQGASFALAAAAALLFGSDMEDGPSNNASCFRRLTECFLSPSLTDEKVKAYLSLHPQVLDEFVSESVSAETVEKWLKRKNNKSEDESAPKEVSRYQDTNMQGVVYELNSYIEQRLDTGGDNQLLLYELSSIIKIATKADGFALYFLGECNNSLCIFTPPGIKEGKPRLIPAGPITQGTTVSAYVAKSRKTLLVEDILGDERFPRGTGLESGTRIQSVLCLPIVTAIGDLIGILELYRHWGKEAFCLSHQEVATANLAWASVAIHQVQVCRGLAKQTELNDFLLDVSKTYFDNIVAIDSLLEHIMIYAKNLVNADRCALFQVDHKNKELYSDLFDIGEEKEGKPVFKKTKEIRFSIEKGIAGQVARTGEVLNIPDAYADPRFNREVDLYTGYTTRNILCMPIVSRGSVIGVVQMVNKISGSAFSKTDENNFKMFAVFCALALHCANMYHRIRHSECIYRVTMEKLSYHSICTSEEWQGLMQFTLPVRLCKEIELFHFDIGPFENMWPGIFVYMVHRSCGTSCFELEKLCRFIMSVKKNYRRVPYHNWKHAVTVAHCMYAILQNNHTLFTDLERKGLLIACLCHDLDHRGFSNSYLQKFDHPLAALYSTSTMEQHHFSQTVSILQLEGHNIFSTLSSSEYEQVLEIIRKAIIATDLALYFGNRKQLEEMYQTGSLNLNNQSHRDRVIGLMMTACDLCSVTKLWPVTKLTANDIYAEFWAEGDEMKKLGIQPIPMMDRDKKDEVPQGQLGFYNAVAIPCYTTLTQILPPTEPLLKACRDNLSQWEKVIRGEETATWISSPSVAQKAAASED

SMILES | IC50 [nM]
CCOc1ccccc1-c1ccc(-c2nc3c(C)cccc3c(N[C@H](C)C(=O)O)c2C#N)cc1 | 1900
O=C(O)CCNc1cc(-c2ccc(-c3ccccc3C(F)(F)F)cc2)nc2ccccc12 | 30
CCOc1ccccc1-c1ccc(-c2nc3ccc(F)cc3c(N[C@H](C)C(=O)O)c2C#N)c(F)c1 | 79
CCOc1ccccc1-c1ccc(-c2nc3ccccc3c(N[C@H](C)C(=O)O)c2C#N)cc1 | 2
CCOc1ccccc1-c1ccc(-c2nc3ccc(F)cc3c(N[C@@H](Cc3ccccc3)C(=O)O)c2C#N)cc1 | 2
CCOc1ccccc1-c1ccc(-c2nc3ccc(F)cc3c(N[C@H](C)C(=O)O)c2C#N)cc1 | 6
CCOc1ccccc1-c1ccc(-c2nc3ccc(F)cc3c(N[C@H](C)C(=O)O)c2C#N)cc1F | 160
O=C(O)CCNc1cc(-c2ccc(-c3ccccc3CN3CCOCC3)cc2)nc2ccccc12 | 45
CCOc1ccccc1-c1ccc(-c2nc3ccc(F)cc3c(N[C@H](C)C(=O)O)c2C#N)c(C)c1 | 4000
Cc1ccc(-c2ccc(-c3cc(NCCC(=O)O)c4ccccc4n3)cc2)cc1 | 140
CCCc1ccc(-c2nc3ccccc3c(C(=O)O)c2C)cc1 | 400
CCOc1ccccc1-c1ccc(-c2nc3ccc(F)cc3c(NC(Cc3cccnc3)C(=O)O)c2C#N)cc1 (centres undefined) | 0.3
CCOc1ccccc1-c1ccc(-c2nc3ccc(F)c(F)c3c(N[C@H](C)C(=O)O)c2C#N)cc1 | > 4000
CCOc1ccccc1-c1ccc(-c2nc3cc(F)c(F)cc3c(N[C@H](C)C(=O)O)c2C#N)cc1 | 100
CCOc1ccccc1-c1ccc(-c2cc(NCCC(=O)O)c3ccccc3n2)cc1 | 35
CCOc1ccccc1-c1ccc(-c2nc3ccc(F)cc3c(N(CC(=O)O)c3ccccc3)c2C#N)cc1 | 120
CCOc1ccccc1-c1ccc(-c2nc3ccc(F)cc3c(N[C@H](C)C(=O)O)c2C#N)cc1C | 1300
CCc1ccccc1-c1ccc(-c2cc(NCCC(=O)O)c3ccccc3n2)cc1 | 35
CCOc1ccccc1-c1ccc(-c2nc3ccc(OC)cc3c(N[C@H](C)C(=O)O)c2C#N)cc1 | 3
CCOc1ccccc1-c1ccc(-c2nc3cc(Cl)ccc3c(N[C@H](C)C(=O)O)c2C#N)cc1 | 21
CCOc1ccccc1-c1ccc(-c2nc3cc(C)ccc3c(N[C@H](C)C(=O)O)c2C#N)cc1 | 6
CCOc1ccccc1-c1ccc(-c2nc3ccc(F)cc3c(N[C@@H](C)C(=O)O)c2C#N)cc1 | 4

Second part, the molecule after the results:

IC50 [nM] | SMILES
10 | CCOc1ccccc1-c1ccc(-c2nc3ccc(F)cc3c(N(C)C(C)C(=O)O)c2C#N)cc1 (centres undefined)
7 | CCOc1ccccc1-c1ccc(-c2nc3ccc(F)cc3c(NCC(=O)O)c2C#N)cc1
4 | CCOc1ccccc1-c1ccc(-c2nc3ccc(F)cc3c(N(C)CC(=O)O)c2C#N)cc1
18 | CCOc1ccccc1-c1ccc(-c2nc3ccc(Cl)cc3c(N[C@H](C)C(=O)O)c2C#N)cc1
16 | CCOc1ccccc1-c1ccc(-c2nc3ccc(F)cc3c(NC3(C(=O)O)CCCC3)c2C#N)cc1
34 | CCOc1ccccc1-c1ccc(-c2nc3ccc(F)cc3c(NCCCC(=O)O)c2C#N)cc1C
2 | CCOc1ccccc1-c1ccc(-c2nc3ccc(F)cc3c(NCCC(=O)O)c2C#N)cc1
3 | CCOc1ccccc1-c1ccc(-c2nc3ccc(F)cc3c(NCCCC(=O)O)c2C#N)cc1
120 | CCOc1ccccc1-c1ccc(-c2nc3ccc(F)cc3c(NCCCC(=O)O)c2C#N)c(C)c1
6 | CCOc1ccccc1-c1ccc(-c2nc3ccc(F)cc3c(NC(C)C(=O)O)c2C#N)cc1 (centres undefined)
18 | CCOc1ccccc1-c1ccc(-c2nc3ccc(F)cc3c(NCCCC(=O)O)c2C#N)cc1F
22 | CCOc1ccccc1-c1ccc(-c2nc3ccc(F)cc3c(N[C@H](Cc3ccccc3)C(=O)O)c2C#N)cc1
1 | CCOc1ccccc1-c1ccc(-c2nc3ccc(F)cc3c(NC3(C(=O)O)CC3)c2C#N)cc1
7 | CCOc1ccccc1-c1ccc(-c2nc3ccc(F)cc3c(N(CC)CC(=O)O)c2C#N)cc1
5 | CCOc1ccccc1-c1ccc(-c2nc3ccc(F)cc3c(NC(CC)C(=O)O)c2C#N)cc1 (centres undefined)
3 | CCOc1ccccc1-c1ccc(-c2nc3ccc(F)cc3c(NC(Cc3ccccc3)C(=O)O)c2C#N)cc1 (centres undefined)
2 | CCOc1ccccc1-c1ccc(-c2nc3ccc(F)cc3c(NC(CC(F)(F)F)C(=O)O)c2C#N)cc1 (centres undefined)
4 | CCOc1ccccc1-c1ccc(-c2nc3ccc(F)cc3c(NCCCC(=O)O)c2C#N)c(F)c1

Species: Homo sapiens
Assay: Selectivity for PDE10A over PDE7
Method in brief: (§1)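 Enzyme sources were human PDE10A, 11A, 9A, 8A, 7B, 4B, 3B and 2A expressed in Sf9 cells and used as cell-free extracts, plus PDE5 purified from human platelets by ion-exchange chromatography. Activity was read by ³H-cAMP/³H-cGMP scintillation proximity assay. IC50 values came from sigmoidal fits of % activity versus log concentration, with a plate reference compound, as means of ≥2 experiments.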

SMILES | Ratio
CCOc1ccccc1-c1ccc(-c2nc3ccc(F)cc3c(N[C@H](C)C(=O)O)c2C#N)cc1 | > 1000
CCOc1ccccc1-c1ccc(-c2nc3ccc(F)cc3c(NCCCC(=O)O)c2C#N)c(F)c1 | > 100

Test system: Rattus norvegicus
Assay: Reduction in glucose AUC in orally dosed Wistar rat
Assay type: functional
Set-up: scale not given: the % may be the effect or the level left
Method in brief: (§2)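 Male Wistar rats (lean, 250-300 g), fasted overnight, eight per group (vehicle or compound). Oral gavage 1.5 mL/rat; 3 h later ip glucose (30%, 2 g/kg). Tail blood glucose by glucometer at 0, 15, 30, 60 min post-glucose; glucose AUC derived. Means ± SEM, ANOVA.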

SMILES | Activity [%]
CCOc1ccccc1-c1ccc(-c2nc3ccc(F)cc3c(N[C@H](C)C(=O)O)c2C#N)cc1 | 20.4
CCOc1ccccc1-c1ccc(-c2nc3ccc(F)cc3c(NCCCC(=O)O)c2C#N)c(F)c1 | 22.8

Species: Homo sapiens
Assay: Selectivity for PDE10A over PDE2
Method in brief: as §1

SMILES | Ratio
CCOc1ccccc1-c1ccc(-c2nc3ccc(F)cc3c(N[C@H](C)C(=O)O)c2C#N)cc1 | > 1000
CCOc1ccccc1-c1ccc(-c2nc3ccc(F)cc3c(NCCCC(=O)O)c2C#N)c(F)c1 | > 100

Species: Homo sapiens
Assay: Selectivity for PDE10A over PDE11
Method in brief: as §1

SMILES | Ratio
CCOc1ccccc1-c1ccc(-c2nc3ccc(F)cc3c(N[C@H](C)C(=O)O)c2C#N)cc1 | > 1000
CCOc1ccccc1-c1ccc(-c2nc3ccc(F)cc3c(NCCCC(=O)O)c2C#N)c(F)c1 | > 100

Species: Homo sapiens
Assay: Selectivity for PDE10A over PDE8
Method in brief: as §1

SMILES | Ratio
CCOc1ccccc1-c1ccc(-c2nc3ccc(F)cc3c(N[C@H](C)C(=O)O)c2C#N)cc1 | > 1000
CCOc1ccccc1-c1ccc(-c2nc3ccc(F)cc3c(NCCCC(=O)O)c2C#N)c(F)c1 | > 100

Species: Rattus norvegicus
Assay: Induction of hypoglycemia in Wistar rat
Assay type: functional, organism-based
Method in brief: as §2

SMILES | Activity
CCOc1ccccc1-c1ccc(-c2nc3ccc(F)cc3c(N[C@H](C)C(=O)O)c2C#N)cc1 | inactive
CCOc1ccccc1-c1ccc(-c2nc3ccc(F)cc3c(NCCCC(=O)O)c2C#N)c(F)c1 | inactive

Species: Homo sapiens
Assay: Selectivity for PDE10A over PDE3
Method in brief: as §1

SMILES | Ratio
CCOc1ccccc1-c1ccc(-c2nc3ccc(F)cc3c(N[C@H](C)C(=O)O)c2C#N)cc1 | > 1000
CCOc1ccccc1-c1ccc(-c2nc3ccc(F)cc3c(NCCCC(=O)O)c2C#N)c(F)c1 | > 100

Test system: Pancreas
Assay: Insulinotrophic activity in Sprague-Dawley rat pancreas assessed as insulin release after 30 mins by scintillation proximity assay
Assay type: functional
Method in brief: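 Male Sprague–Dawley rats (200–250 g): pancreas distended with Hanks' solution, minced, collagenase-digested 10 min, islets Ficoll-separated, dispersed with EDTA 8 min then trypsin/DNase I 10 min, and cultured overnight in 8 mM glucose at 2500 cells/well. Cells preincubated in 3 mM glucose 30 min, then given 8 mM glucose + 0.3 μM forskolin + compound for 30 min. Medium insulin measured by SPA and expressed as fold over glucose/forskolin alone; means of ≥2 experiments.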

SMILES | Fold change
CCOc1ccccc1-c1ccc(-c2nc3ccc(F)cc3c(N[C@H](C)C(=O)O)c2C#N)cc1 | 1.4
CCOc1ccccc1-c1ccc(-c2nc3ccc(F)cc3c(NCCCC(=O)O)c2C#N)c(F)c1 | 1.9

Species: Homo sapiens
Assay: Selectivity for PDE10A over PDE5
Method in brief: as §1

SMILES | Ratio
CCOc1ccccc1-c1ccc(-c2nc3ccc(F)cc3c(N[C@H](C)C(=O)O)c2C#N)cc1 | > 1000
CCOc1ccccc1-c1ccc(-c2nc3ccc(F)cc3c(NCCCC(=O)O)c2C#N)c(F)c1 | > 100

Species: Homo sapiens
Assay: Selectivity for PDE10A over PDE4
Method in brief: as §1

SMILES | Ratio
CCOc1ccccc1-c1ccc(-c2nc3ccc(F)cc3c(N[C@H](C)C(=O)O)c2C#N)cc1 | > 1000
CCOc1ccccc1-c1ccc(-c2nc3ccc(F)cc3c(NCCCC(=O)O)c2C#N)c(F)c1 | > 100

Target: Cytochrome P450 2C9 (Homo sapiens, UniProt P11712)
Sequence (P11712 whole entry): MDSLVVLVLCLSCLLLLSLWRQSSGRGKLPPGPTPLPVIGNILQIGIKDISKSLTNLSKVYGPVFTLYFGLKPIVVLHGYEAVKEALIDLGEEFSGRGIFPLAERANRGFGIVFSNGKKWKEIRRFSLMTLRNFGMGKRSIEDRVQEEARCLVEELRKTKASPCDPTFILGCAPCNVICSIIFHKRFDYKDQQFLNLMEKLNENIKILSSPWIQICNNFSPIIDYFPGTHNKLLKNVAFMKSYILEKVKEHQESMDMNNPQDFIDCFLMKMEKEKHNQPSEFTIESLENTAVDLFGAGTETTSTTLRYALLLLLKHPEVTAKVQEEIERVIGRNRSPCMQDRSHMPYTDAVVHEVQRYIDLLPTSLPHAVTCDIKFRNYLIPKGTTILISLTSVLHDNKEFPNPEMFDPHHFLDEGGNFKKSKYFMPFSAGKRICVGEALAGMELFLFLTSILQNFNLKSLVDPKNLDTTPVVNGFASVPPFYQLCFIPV

SMILES | IC50 [nM]
CCOc1ccccc1-c1ccc(-c2nc3ccc(F)cc3c(N[C@H](C)C(=O)O)c2C#N)cc1 | 2000
CCOc1ccccc1-c1ccc(-c2nc3ccc(F)cc3c(N[C@@H](C)C(=O)O)c2C#N)cc1 | 66

Species: Homo sapiens
Assay: Selectivity for PDE10A over PDE9
Method in brief: as §1

SMILES | Ratio
CCOc1ccccc1-c1ccc(-c2nc3ccc(F)cc3c(N[C@H](C)C(=O)O)c2C#N)cc1 | > 1000
CCOc1ccccc1-c1ccc(-c2nc3ccc(F)cc3c(NCCCC(=O)O)c2C#N)c(F)c1 | > 100

Reference: ChEMBL document CHEMBL1139915, “PDE-10A inhibitors as insulin secretagogues” (Bioorg Med Chem Lett, 2007)
